Experimental data from ChEMBL document CHEMBL4270555, “Synthesis and biological evaluation of magnolol derivatives as melatonergic receptor agonists with potential use in depression” (Eur J Med Chem, 2018).
The source made the active and inactive calls. The rule behind the calls is not given here.

Legend:
[1] = Drug metabolism in Sprague-Dawley rat feces assessed as 5,5'-bis(1-hydroxyallyl)biphenyl-2,2'-diol formation at 100 mg/kg, po by UPLC-IT-TOF-MS analysis; format: ADME, organism-based; conditions: in vivo
Method in brief: (§1)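 Rats (n = 6) housed in metabolic cages received 100.0 mg/kg orally; controls received 0.5% CMC-Na. Plasma, urine and faeces were collected and analyzed by LC-IT-TOF-MS on a C18 column at 30 °C. Gradient 5–100% acetonitrile with 0.05% formic acid over 18 min at 0.2 mL/min; positive and negative ion MS/MS.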

Mus musculus [2] = experiment: Toxicity in Kunming mouse assessed as effect in spontaneous locomotor activity by measuring total number of line crosses at 10 to 40 mg/kg, po by open field test; format: organism-based; conditions: in vivo
Method in brief: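 Male Kunming mice, 18–20 g, group-housed at 22 ± 2 °C on 12 h light/dark, given oral doses of 10, 20 or 40 mg/kg before behavioural testing. Each animal placed in the centre of a black open-field box (24 × 24 × 40 cm) for 30 s adaptation, then explored freely for 6 min. Line crossings and distance recorded. Mean ± SEM, n = 10.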

Rattus norvegicus [3] = experiment: Toxicity in Sprague-Dawley rat assessed as irritation at 2000 mg/kg, po measured over 4 hrs; format: organism-based; conditions: in vivo
Method in brief: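 Acute oral toxicity run per OECD 425 in adult SD rats (180–220 g). Six animals per group: vehicle control (0.5% CMC-Na, oral), male rats and female rats each dosed orally at 2000 mg/kg. Animals were watched continuously for the first 4 h for behavior, breathing, cutaneous signs (irritation, ulceration, caustic injury, skin rashes), sensory nervous and gastrointestinal effects. Later checks were hourly for 24 h, then every 6 h for 48 h.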

[4] = Drug metabolism in Sprague-Dawley rat plasma assessed as 1-(2'-hydroxy-5'-(1-hydroxyallyl)-6-((2S,3R,4S,5S,6R)-3,4,5-trihydroxy-6-(hydroxymethyl)tetrahydro-2H-pyran-2-yloxy)biphenyl-3-yl)prop-2-en-1-one formation at 100 mg/kg, po by UPLC-IT-TOF-MS analysis; format: ADME, organism-based; conditions: in vivo; method in brief: as §1
[5] = Drug metabolism in Sprague-Dawley rat urine assessed as 1-(2'-hydroxy-5'-(1-hydroxyallyl)-6-((2S,3R,4S,5S,6R)-3,4,5-trihydroxy-6-(hydroxymethyl)tetrahydro-2H-pyran-2-yloxy)biphenyl-3-yl)prop-2-en-1-one formation at 100 mg/kg, po by UPLC-IT-TOF-MS analysis; format: ADME, organism-based; conditions: in vivo
Method in brief: (§2)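 Male/unspecified SD rats (n = 6) housed individually in metabolic cages, dosed orally at 100.0 mg/kg; controls given 0.5% CMC-Na orally. Plasma, urine and faeces collected. LC-IT-TOF-MS on C18 column at 30 °C, formic acid (0.05%) water/acetonitrile gradient 5–100% B over 18 min, 0.2 mL/min; positive and negative ion modes with automatic MS/MS.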

[6] = Drug metabolism in Sprague-Dawley rat plasma assessed as 5,5'-diallyl-2'-hydroxybiphenyl-2-yl hydrogen sulfate formation at 100 mg/kg, po by UPLC-IT-TOF-MS analysis; format: ADME, organism-based; conditions: in vivo; method in brief: as §2
[7] = Toxicity in po dosed Sprague-Dawley rat measured continuously for first 4 hrs followed by measured every hour for next 24 hrs and at 6 hrs intervals for following 48 hrs post dose; format: organism-based; conditions: in vivo
Method in brief: (§3)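 Followed OECD 425 in adult SD rats (180–220 g), three groups of six. Vehicle control received 0.5% CMC-Na orally; separate male and female groups received 2000 mg/kg orally. Endpoints observed: behaviour, breathing, cutaneous effects, sensory nervous system responses, gastrointestinal effects and deaths.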

Mus musculus [8] = experiment: Decrease in dopamine level in Kunming mouse hippocampus at 40 mg/kg, po treated for 7 days by HPLC-ECD analysis; format: functional, organism-based
Method in brief: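 Male Kunming mice received vehicle or 40 mg/kg for 7 days, then were killed by cervical dislocation and the brain regions dissected on ice. Tissue was homogenized in ice-cold 0.2 M perchloric acid with 0.1 mM EDTA and centrifuged at 15,000 rpm, 20 min, 4 °C. Supernatant was analyzed by HPLC-ECD (+0.50 V; phosphate/octanesulfonate mobile phase, pH 3.0). Results in ng/g, mean ± SEM.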

[9] = Drug metabolism in Sprague-Dawley rat plasma assessed as 5,5'-diallylbiphenyl-2,2'-diol formation at 100 mg/kg, po by UPLC-IT-TOF-MS analysis; format: ADME, organism-based; conditions: in vivo; method in brief: as §2
[10] = Drug level in Sprague-Dawley rat feces at 100 mg/kg, po by UPLC-IT-TOF-MS analysis; format: ADME, organism-based; conditions: in vivo; method in brief: as §1
[11] = Drug metabolism in Sprague-Dawley rat plasma assessed as 2'-hydroxy-5'-(1-hydroxyallyl)-5-propylbiphenyl-2-yl hydrogen sulfate formation at 100 mg/kg, po by UPLC-IT-TOF-MS analysis; format: ADME, organism-based; conditions: in vivo; method in brief: as §1
Rattus norvegicus [12] = experiment: Toxicity in Sprague-Dawley rat assessed as change in behaviour at 2000 mg/kg, po measured continuously for first 4 hrs followed by measured every hour for next 24 hrs and at 6 hrs intervals for following 48 hrs post dose; format: organism-based; conditions: in vivo; method in brief: as §3
[13] = Drug metabolism in Sprague-Dawley rat plasma assessed as 5,5'-diallyl-2'-((2S,3R,4S,5S,6R)-3,4,5-trihydroxy-6-(hydroxymethyl)tetrahydro-2H-pyran-2-yloxy)biphenyl-2-yl hydrogen sulfate formation at 100 mg/kg, po by UPLC-IT-TOF-MS analysis; format: ADME, organism-based; conditions: in vivo; method in brief: as §2

C=CCc1ccc(O)c(-c2cc(CC=C)ccc2O[C@@H]2O[C@H](CO)[C@@H](O)[C@H](O)[C@H]2O)c1
Drug metabolism [1]: Metabolite_Detected
Activity (Mus musculus [2]): Non-Toxic
Activity (Rattus norvegicus [3]): Non-Toxic
Drug metabolism [4]: Metabolite_Notdetected
Drug metabolism [5]: Metabolite_Detected
Drug metabolism [6]: Metabolite_Notdetected
LD50 at 76 h [7]: > 2000 mg/kg
Activity (Mus musculus [8]): Active
Drug metabolism [9]: Metabolite_Notdetected
Drug uptake [10]: Not Active
Drug metabolism [11]: Metabolite_Notdetected
Activity (Rattus norvegicus [12]): Non-Toxic
Drug metabolism [13]: Metabolite_Notdetected
